Source: PubChem
A selection: hits, their analogues and other compounds. The true share with any hit is near 4%.
FN deposit inh: fibronectin deposition inhibition | AH1F fibroblasts, Alexa488-fibronectin deposition fluorescence, overnight | inhibition, % at 12.6 µM | 0.086% of 350,000 active | AID 743247;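 active = mean inhibition across replicates of 30% or more, regardless of how many single replicates reach that level; inconclusive = mean under 30% yet at least half of replicates reach 30%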;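 also: positive control wells lacked labelled fibronectin entirely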
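Material – AH1F fibroblast monolayer, labelled fibronectin deposition · Reagent – labelled fibronectin 24 nM · Timing – 1 h adhesion, overnight exposure · Measured by – fluorescence at 485 nm excitation, 525 nm emission · Read-out – inhibition of fibronectin deposition signal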
Ecoli rRNA inh: inhibitors of bacterial rRNA selective over humanized ribosomes. E. coli WT GFP vs humanized-ribosome RFP mutants, fluorescence, 24 h; active compounds read low; DMSO median 0, no signal -100. GFP signal change (wild-type ribosome), % (no concentration beside the values). 1.6% of 350,000 active. AID 720706;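 active = significant combined selectivity score with lowered wild-type GFP, culture density cut under 30%, mutant RFP and density less affected; inactive = any of these conditions unmet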
FGF22 binding: FGF22 (human) thermal shift binding. Q9HCT0. activity (Tm shift, normalised), % at 9.99 µM. recombinant FGF22 thermal shift, SYPRO orange fluorescence; percent of sucrose octasulfate shift, DMSO zero. AID 651658. 1.5% of 340,000 active;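 active = mean Tm shift, scaled 0 neutral to 100 positive control, at about 1.3% or above, every replicate too, limit read from the data; inconclusive = no clear call, values can overlap the other calls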
Target sequence (Q9HCT0 whole entry, looked up): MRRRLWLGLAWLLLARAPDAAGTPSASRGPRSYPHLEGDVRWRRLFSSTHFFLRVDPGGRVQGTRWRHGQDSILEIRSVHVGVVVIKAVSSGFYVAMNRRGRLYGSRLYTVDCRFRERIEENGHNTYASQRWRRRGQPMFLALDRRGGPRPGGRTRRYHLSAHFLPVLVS
SIRT5 block: sirtuin-5 (human) deacylase inhibition | 1.1% of 330,000 active | Q9NXA8 | Purified SirT5, succinyl-peptide AMC, trypsin-coupled fluorescence | inhibition, % at 15 µM; in the data active = inhibition above about 15%; inconclusive = no clear call, values can overlap the other calls
Target sequence (Q9NXA8 whole entry, looked up): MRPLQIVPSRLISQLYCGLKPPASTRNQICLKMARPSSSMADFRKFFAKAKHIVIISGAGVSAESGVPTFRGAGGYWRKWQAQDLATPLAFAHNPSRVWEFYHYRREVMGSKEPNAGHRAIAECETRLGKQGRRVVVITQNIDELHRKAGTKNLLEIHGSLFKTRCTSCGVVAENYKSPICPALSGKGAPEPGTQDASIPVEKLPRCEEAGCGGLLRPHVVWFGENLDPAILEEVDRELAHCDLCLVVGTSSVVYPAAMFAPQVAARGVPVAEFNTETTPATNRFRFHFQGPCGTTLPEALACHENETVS
Statin myotox sup: suppressors of simvastatin-induced myotoxicity in C2C12 myotubes; 0.78% of 330,000 active; ATP luminescence, 48 h; scaled: DMSO 0, geranylgeraniol control 100; rescue of ATP level, % at 7.49 µM;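 active = mean ATP rescue above about 67%, or every replicate alone reaching that limit, limit read from the data, passing the limit was not always enough; inconclusive = no clear call, values can overlap the other calls; inactive = mean under the limit and some replicate under it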;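 also: myotubes were challenged with 10 µM simvastatin during compound exposure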
E-selectin induc: E-selectin induction on HUVECs; HUVEC E-selectin immunofluorescence imaging; normalized: neutral wells 0, TNF-alpha wells 100; 0.37% of 260,000 active; activation, % at 7.58 µM; P16581; AID 686992;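 active = mean E-selectin-positive cell signal at least 10% of the positive control, reached in at least 60% of replicates, without over 20% cell loss; inconclusive = no rule given, readout overlaps actives, possibly toxicity-flagged; inactive = the rest, including those meeting only one limit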
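Test system: HUVEC; input: 3,000 HUVEC/well; measured by: immunofluorescence imaging; read-out: % PE-positive cells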
AID977621: growth inhibition of wild-type GFP E. coli, dose response, H69 mutant RFP, cherry-pick; E. coli wild-type GFP strain growth, fluorescence, 24 h; shares compounds with Ecoli rRNA inh; 1,900 tested, under 10 active; AID 977621; activity change, negative = inhibition at 50 µM;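 active = Wild-type ribosome reporter drop at least double the humanized mutant ribosome reporter drop, growth loss under a set limit; inconclusive = no clear call, values can overlap the other calls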;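 also: wild-type GFP and H69 mutant RFP strains grown together 50/50 in each well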
AID977628: growth of wild-type and h24-humanized E. coli strains – h24 mutant RFP vs wild-type GFP, cherry-pick, dose response; shares compounds with Ecoli rRNA inh; E. coli WT GFP strain growth, fluorescence, 24 h; activity change, negative = inhibition at 50 µM; 1,900 tested, under 10 active; AID 977628;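 active = compound lowering the normal-ribosome reporter at least twice as much as the humanized-ribosome reporter, growth loss under a set limit; inconclusive = no clear call, values can overlap the other calls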;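 also: wild-type GFP and h24 humanized RFP strains co-cultured 1 to 1 per well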
* marks the source's active call; other numbers are inactive results; ? = inconclusive; · = no result shown; ! = not active in a repeat.

SMILES | FN deposit inh | Ecoli rRNA inh | FGF22 binding | SIRT5 block | Statin myotox sup | E-selectin induc | AID977621 | AID977628
C[C@@H]1CN([C@@H](C)CO)S(=O)(=O)c2ccc(C#Cc3ccncc3)cc2O[C@@H]1CN(C)S(=O)(=O)c1ccc(F)cc1 | · | -6 | 0 | -14 | -85 | · | · | ·
O=C(Cc1cccc(NC(=O)C2CCCN(C(=O)CCc3ccccc3)C2)c1)Nc1cccc(C(=O)N2CCCC2)c1 (stereo not given) | -9 | -19* | 0 | · | 6 | 1 | ? | ·
NC(=O)c1ccc(NC(=O)c2cncn2-c2ccccc2)cc1 | 2 | 5 | 0 | 0 | 2 | · | · | ·
Fc1ccc(Br)cc1SCCc1ccncc1 | -4 | -25* | 0 | -2 | 25 | 0 | -2 | -13
COc1ccc(N2C(=O)C3C(c4ccc(C(=O)O)cc4)NC(Cc4ccccc4)(C(=O)O)C3C2=O)c([N+](=O)[O-])c1 (stereo not given) | 12 | -19* | 0 | -2 | · | 4 | 3.8 | 3.9
CCCNC(=O)N(C)C[C@@H]1Oc2ncc(-c3ccc(OC)cc3)cc2C(=O)N([C@@H](C)CO)C[C@H]1C | · | -2 | 0 | -3 | 1 | 0 | · | ·
CC(=O)c1c(C)[nH]c(C(=O)Nc2nc(C)cs2)c1C | -1 | -21* | 0 | 1 | -13 | 0 | -20 | -17
CN(C(=O)COC(=O)CSc1ccc(C(N)=O)cc1[N+](=O)[O-])C1CCCCC1 | -11 | -16* | 0 | 10 | -2 | 1 | -9.9 | 4.1
CN1CCc2c1nc1ccccc1c2N (tested in a mixture with another compound) | 3 | -17 | 0 | -14 | 3 | · | · | ·
Cc1ccoc1C(=O)Nc1ccc2ccccc2c1 | 5 | -20* | 0 | 1 | -46 | 1 | -5.7 | ·
COC(=O)c1cc2c(c3c4cc(F)ccc4n(S(=O)(=O)c4cccc(C)c4)c13)C(=O)N(Cc1ccco1)C2 | 2 | -17* | 0 | · | · | 0 | -19 | -9.8
COCC(=O)Nc1ccc2c(c1)OC[C@@H](C)N(C(=O)C1CCCC1)C[C@@H](C)[C@H](OC)CN(C)C2=O | 2 | 2 | · | · | -3 | 0 | · | ·
Cc1nn(-c2cccc(Cl)c2)nc1C(=O)O | -1 | -16* | 0 | 1 | · | · | -10 | ·
COc1ccc(NC(=O)N(C)C[C@H]2Oc3c(NS(=O)(=O)c4ccc(C)cc4)cccc3C(=O)N([C@H](C)CO)C[C@H]2C)cc1 | · | -3 | 0 | -1 | 45 | 1 | · | ·
CN(C)c1ccc(/C=C/C(=O)c2ccc(O)cc2)cc1 | -3 | -37 | 1 | 0 | 6 | 0 | · | ·
COc1cccc(NC(=O)N2CC(=O)N3[C@H](C2)[C@H](c2ccc(C#CC4CCCC4)cc2)[C@@H]3CO)c1 | -5 | 0 | 0 | 8 | · | 2 | · | ·
COc1cccc(NC(=O)N(C)C[C@H]2Oc3ncc(C#Cc4cccnc4)cc3C(=O)N([C@H](C)CO)C[C@H]2C)c1 | · | -39* | 0 | ? | 45 | · | -12 | 8.5
Cc1noc(C)c1NC(=O)N(C)C[C@@H]1OCCCC[C@H](C)Oc2ccc(NS(=O)(=O)c3ccccc3)cc2C(=O)N([C@H](C)CO)C[C@@H]1C | -13 | -2 | · | 1 | · | 0 | · | ·
COC(=O)c1sccc1NC(=O)Cc1ccc(OC)cc1 | 1 | -27* | 0 | -3 | · | -2 | -15 | ·
COc1ccc(NS(=O)(=O)c2cccc(C(=O)NCC(c3ccc(OC)cc3)N3CCCCC3)c2)cc1 (stereo not given) | 0 | 5 | 0 | 1 | 27 | · | · | ·
Cc1nn(CC(=O)c2ccc(Br)s2)c(C)c1[N+](=O)[O-] | -2 | -21* | 0 | -1 | · | · | 5.2 | -4.5
COc1ccc(OC)c(S(=O)(=O)Nc2cccc3ccc(O)cc23)c1 | 6 | -32* | 0 | -6 | · | · | -8.6 | -14
COc1cccc(C(=O)NC(C)c2ccc(Br)cc2)c1 (stereo not given) | -7 | -27* | 0 | -2 | · | -1 | -15 | -11
O=C(C[C@H]1CC[C@H]2[C@@H](COC[C@@H](O)CN2Cc2cccc(F)c2)O1)NCCc1ccncc1 | -11 | -5 | 0 | -3 | -4 | 0 | · | ·
Cc1cc(C)cc(NS(=O)(=O)c2cc(C(=O)NCc3ccccn3)ccc2Cl)c1 | 3 | -20* | 0 | · | -6 | 0 | -3.2 | -8
SMILES | FN deposit inh | Ecoli rRNA inh | FGF22 binding | SIRT5 block | Statin myotox sup | E-selectin induc | AID977621 | AID977628
CC(=O)Nc1ccc(NC(=O)/C=C/c2ccccc2)cc1 | -1 | 6 | 1 | 2 | · | 0 | · | ·
CCCCc1ccc(S(=O)(=O)Nc2ccc(C)c(NS(C)(=O)=O)c2)cc1 | 10 | -35* | 0 | -2 | · | · | -2.8 | ·
O=C(Cc1ccccc1)N[C@@H]1CC[C@@H](CC(=O)N2CCOCC2)O[C@H]1CO | -7 | 0 | 1 | 3 | 5 | 0 | · | ·
O=C(C[C@@H]1C[C@H]2c3cc(NS(=O)(=O)c4ccccc4)ccc3O[C@H]2[C@@H](CO)O1)NC1CCCCC1 | -1 | -3 | 0 | 0 | -1 | 0 | · | ·
COc1ccccc1-c1cn(CC[C@@H]2CC[C@@H](NC(=O)C3CCC3)[C@H](CO)O2)nn1 | · | 0 | 0 | 2 | -3 | 0 | · | ·
C[C@@H]1CN([C@@H](C)CO)C(=O)c2cccc(NC(=O)c3nc4ccccc4s3)c2O[C@@H]1CN(C)CC1CC1 | 0 | -28*! | 0 | 0 | 44 | 0 | -4.4 | -10
CN(C)S(=O)(=O)c1ccc2oc(SCC(=O)NCC(F)(F)F)nc2c1 | 7 | -14* | · | -9 | -7 | · | ? | -5.6
CN1C(=O)c2cc(NC(=O)C3CCCCC3)ccc2OC[C@@H]2O[C@@H](CC(=O)NCc3ccccc3F)CC[C@@H]21 | -20 | -4 | 0 | -1 | 11 | 0 | · | ·
Cc1nn(Cc2ccccc2Cl)c2sc(C(=O)Nc3nccs3)cc12 | -2 | · | · | · | · | 0 | · | ·
C[C@H](CO)N1C[C@H](C)[C@@H](CN(C)C(=O)NC2CCCCC2)Oc2ccc(NC(=O)C3CCCCC3)cc2CC1=O | · | 1 | 0 | -1 | -20 | -5 | · | ·
CC(C)NC(=O)N(C)C[C@@H]1Oc2ncc(C#CC3CCCCC3)cc2C(=O)N([C@H](C)CO)C[C@@H]1C | · | 7 | · | · | -3 | 0 | · | ·
Nc1ccccc1Sc1c[nH]c2ccccc12 | 4 | -26* | 0 | 1 | 58 | · | -0.73 | -11
